The values that follow come from ChEMBL document CHEMBL2176995, “An oral sphingosine 1-phosphate receptor 1 (S1P(1)) antagonist prodrug with efficacy in vivo: discovery, synthesis, and evaluation” (J Med Chem, 2012).

SMILES strings stand for the structures. Calls of active or inactive are those of the source. No cut-off for these calls is given here. Bounds are passed on as bounds.

For data set [1], the system named is Rattus norvegicus. The data set can be described thus: Induction of capillary leakage in Lewis rat Evans blue dye lung leakage model at 30 mg/kg, po bid measured 6 hrs after 6 hrs relative to untreated control. Type of data set: organism-based. On the set-up: dose 30 mg/kg, route oral. The note with it: in vivo. A digest of the protocol:
(§1)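 Male Lewis rats were gavaged twice daily with vehicle or 30 mg/kg in 30% PEG200/buffer. Evans blue dye (20 mg/2 mL NaCl/kg iv) was given under anesthesia at 5, 23 or 95 h. One hour later the rats were bled, lungs were perfused with saline, dried at 60 °C for 24 h, weighed, and dye was extracted in formamide (24 h, 37 °C). Thoracic fluid volume was also recorded.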

In data set [2] the test system is Rattus norvegicus. The data set can be described thus: Toxicity in stringent Dark Agouti to Lewis rat heterotopic vascular heart allotransplantation model assessed as compound tolerance at 30 mg/kg, po bid coadministered with 0.3 mg/kg, qd everolimus. Format: organism-based. Particulars: in vivo. The gist of the method:
(§2)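 DA donor hearts were grafted into Lewis recipients. Treatment started 3 days before transplantation: prodrug 30 mg/kg po b.i.d. (PEG200/water, pH 5) alone or with sotrastaurin 10 mg/kg po b.i.d. or everolimus 0.3 mg/kg po q.d. Grafts were followed to rejection or up to 50 days. Allografts were formalin-fixed, cut at 3 μm, stained with H&E and trichrome, and scored for rejection. Lymphocytes were counted weekly before dosing, and body weight was monitored.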

A short description of data set [3]: Stability in pH 1 buffer by UPLC. Format: physicochemical. Particulars: read-out: Stability.
Data set [4] is described as follows: Stability in pH 10 buffer assessed as compound remaining measured after 17 hrs by UPLC. Type of data set: physicochemical. Particulars: pH 10, 17 h. A digest of the protocol: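 The ester was incubated in buffer at pH 7.4 or pH 10. Remaining ester and the hydrolysed carboxylic acid were followed over time by UPLC, at time points out to 82 h.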
Data set [5] has as its system Rattus norvegicus. Put plainly: Toxicity in stringent Dark Agouti to Lewis rat heterotopic vascular heart allotransplantation model assessed as compound tolerance at 30 mg/kg, po bid. Format: organism-based. Also on record: dose 30 mg/kg, route oral. Particulars: in vivo. The gist of the method: as §2
For data set [6], the system named is Rattus norvegicus. The data set can be described thus: Toxicity in stringent Dark Agouti to Lewis rat heterotopic vascular heart allotransplantation model assessed as change in body weight at 30 mg/kg, po bid. Type of data set: organism-based. On the set-up: dose 30 mg/kg, route oral. The note with it: in vivo. The gist of the method: as §2
Data set [7] relates to Rattus norvegicus. Put plainly: Induction of capillary leakage in Lewis rat Evans blue dye lung leakage model at 30 mg/kg, po bid measured 96 hrs after 6 hrs relative to untreated control. Type of data set: organism-based. Also on record: dose 30 mg/kg, route oral. Particulars: in vivo. A digest of the protocol: as §1
The test system of data set [8] is Rattus norvegicus. Put plainly: Reduction in peripheral blood lymphocytes in Lewis rat assessed as remaining circulating lymphocytes level at 30 mg/kg, po administered as single dose measured 24 hrs post dose by automated hematology analyzer. Type of data set: functional. A digest of the protocol:
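Male Lewis rats receive a single oral dose of compound or vehicle, freshly made in 30% PEG200/buffer. Blood (<200 μL) is drawn by sublingual puncture under isoflurane 5% v/v at baseline and later time points. Lymphocytes are counted on an automated hematology analyzer, and each animal's change is expressed as percent of its own pre-treatment baseline.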

The nature of data set [9]: Drug level in Lewis rat blood at 30 mg/kg, po administered as single dose measured 0.25 hrs post dose. The note with it: read-out: Drug uptake.
Data set [10] deals with Rattus norvegicus. Put plainly: Increase in allograft survival in stringent Dark Agouti to Lewis rat heterotopic vascular heart allotransplantation model assessed as improvement in histological changes at 30 mg/kg, po bid coadministered with 10 mg/kg, bid sotrastaurin by hematoxylin and eosin staining. Format: functional, organism-based. A digest of the protocol: as §2

A short description of data set [11]: Stability in pH 5 buffer by UPLC. Type of data set: physicochemical.
The test system of data set [12] is Rattus norvegicus. The data set can be described thus: Increase in allograft survival in stringent Dark Agouti to Lewis rat heterotopic vascular heart allotransplantation model assessed as allograft mean survival time at 30 mg/kg, po bid (reference value: 6 days). Type of data set: functional.
Data set [13] relates to Blood. Put plainly: Drug level in Lewis rat blood assessed as level of (S)-2-{[3'-(4-Chloro-2,5-dimethylphenylsulfonylamino)-3,5-dimethylbiphenyl-4-carbonyl]methylamino}-4-dimethylaminobutyric Acid Hydrochloride at 30 mg/kg, po administered as single dose measured 24 hrs post dose. Particulars: in vivo.

In the case of `COC(=O)[C@H](CCN(C)C)N(C)C(=O)c1c(C)cc(-c2cccc(NS(=O)(=O)c3cc(C)c(Cl)cc3C)c2)cc1C`, the “fold change (FC)” value in [1] is recorded as 3; in data set [7] it was 2.2. Also, the Activity result in data set [2] is on record as “Non-toxic”; in data set [5], “Non-toxic”; in [6], “Non-toxic”; in data set [8] it was 22%. The half-life in [3] was greater than 2.21 days. The values for the Stability result in [4] and in data set [11] were “Unstable” and greater than 53 h, respectively. Also, the concentration at 0.25 h in data set [9] is 146 ng/mL. Moreover, the result in data set [10] was Active. Further, the MST in data set [12] came to 8 days. Besides, the Drug uptake in data set [13] was 5 ng/mL.
